Tn6 DDE FP: inhibitors of Tn6 peptide binding to fibrin DD(E), primary screen, biochemical, fluorescence polarization, human fibrin, Tn6 probe; AID 720509, 2013; inhibition, % at 8.3 µM; hit rate 0.21% among 370,000; Fibrin DD(E) TRITC-Tn6 fluorescence polarization displacement;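 active = inhibition above a per-campaign cutoff: mean of compounds within control limits plus 3 SD, cut at about 15% in these data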
Target sequence (P02675 whole entry, looked up): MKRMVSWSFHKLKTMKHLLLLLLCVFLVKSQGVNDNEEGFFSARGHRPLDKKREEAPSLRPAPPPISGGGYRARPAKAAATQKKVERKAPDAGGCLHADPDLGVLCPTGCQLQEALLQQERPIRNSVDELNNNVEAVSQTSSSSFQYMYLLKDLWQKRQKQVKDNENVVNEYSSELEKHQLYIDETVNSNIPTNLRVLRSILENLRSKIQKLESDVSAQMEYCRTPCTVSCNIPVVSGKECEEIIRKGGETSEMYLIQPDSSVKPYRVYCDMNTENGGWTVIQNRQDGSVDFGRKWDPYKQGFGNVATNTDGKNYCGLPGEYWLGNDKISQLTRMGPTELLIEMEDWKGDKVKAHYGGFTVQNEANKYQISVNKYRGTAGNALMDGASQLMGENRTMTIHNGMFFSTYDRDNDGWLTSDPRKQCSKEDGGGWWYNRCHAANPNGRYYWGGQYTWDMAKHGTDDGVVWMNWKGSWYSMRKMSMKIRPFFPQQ
MT1-MMP act inh: blockers of MT1-MMP proenzyme processing, primary screen, HT1080 RFP-PRO-GFP cells, GFP/RFP fluorescence; Matrix metalloproteinase-14 (Homo sapiens), P50281; GFP/RFP ratio fluorescence, overnight; percent of plate control window, DMSO zero; GFP/RFP ratio change, % at 20 µM; hit rate 0.061% among 360,000;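 active = GFP/RFP ratio change of at least 30% with cell ATP level not reduced by more than half and red fluorescence within 50% of control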
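system = RFP-PRO-GFP reporter HT1080 cells | dosing = 20 µM single dose, 1% DMSO | timing = overnight cell settling, then overnight compound exposure, 37 °C, 5% CO2 | read-out basis = GFP/RFP fluorescence ratio | controls = DMSO and RFP-L50D-GFP cell wells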
DDE Tn7 FP inh: inhibitors of Tn7 peptide binding to fibrin DD(E), primary screen, biochemical, fluorescence polarization, human fibrin, Tn7 probe; Fibrinogen beta chain (Homo sapiens), P02675; FP displacement of FITC-Tn7 peptide from fibrin DD(E); 0% = median of compound wells per plate; inhibition, % at 8.3 µM; hit rate 0.13% among 370,000;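 active = inhibition above the mean of compounds falling within the control limits plus 3 SD of them, cut at about 14% in these data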
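Also added: labelled Tn7 tracer, 0.1 µM; Assay system: human fibrin DD(E) protein; Amount: 2 µM fibrin DD(E); Schedule: 10 min compound pre-incubation, 3 h probe incubation at room temperature; Repeats: one replicate per compound; Read-out basis: percent inhibition; Measured by: fluorescence polarization of the labelled Tn7 tracer.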
DAGLB inh: DAGLB lipase inhibitors, primary screen, biochemical, fluorescence, HTS; Diacylglycerol lipase-beta (Homo sapiens), Q8NCG7; HEK293T DAGLB membrane lysate, EnzChek fluorogenic substrate; inhibition, % at 5.17 µM; hit rate 0.059% among 340,000; in the data active = inhibition above about 34%
SKN-1 block: suppressors of acrylamide-induced Pgst-4::GFP reporter in worms, primary screen, SKN-1 inhibitor project, whole organism, uHTS, GFP/RFP fluorescence ratio, strain VP596. C. elegans VP596 Pgst-4::GFP/RFP ratio, 24 h. inhibition, % at 21.8 µM. hit rate 0.49% among 360,000. AID 624304, 2012;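 active = interference check ratio from 0.5 to 1.5 plus GFP to RFP signal ratio inhibition reaching or exceeding a fixed threshold, cut at about 30% in these data, passing the limit was not always enough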
PolyA inhibitor: polyadenylation inhibitors in yeast reporter cells, primary screen, luminescence, S. cerevisiae | activity score, % at 12 µM | hit rate 0.02% among 300,000 | S. cerevisiae SKY197-pL101 polyadenylation reporter, beta-gal luminescence; efflux-impaired pdr1/pdr3 knockout yeast; score 100 = 6 SD above DMSO;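 active = lowest replicate activity score at least 50, where 100 means six control SD above control mean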;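 also: yeast exposed to compound for 9 h at 30 °C; higher score means more reporter readthrough which indicates perturbed polyadenylation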
DDE Tn7 confirm: inhibitors of Tn7 peptide binding to fibrin DD(E), confirmation, biochemical, fluorescence polarization, human fibrin, Tn7 probe. hit rate 5% among 460. FP displacement of TRITC-Tn7 peptide from DD(E); 0% set at plate's compound-well median. shares compounds with DDE Tn7 FP inh. inhibition, % at 8.3 µM;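 active = inhibition above the campaign cutoff, the mean of compounds within control limits plus 3 SD, cut at about 14% in these data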;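 also: displacers lower polarization since freed probe rises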
DDE Tn7 FP ctr: DD(E)-Tn7 binding inhibition, counter-screen | shares compounds with DDE Tn7 FP inh | hit rate 3% among 460 | inhibition, % at 8.3 µM | AID 720633 | fibrin DD(E), TRITC-Tn7 probe displacement, fluorescence polarization;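 active = inhibition above the cutoff, the mean of compounds lying between the control bounds plus 3 SD of those compounds, cut at about 17% in these data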
DDE Tn6 FP ctr: counter-screen for inhibitors of Tn6 peptide binding to fibrin DD(E). hit rate 2% among 680. TRITC-Tn6 fluorescence polarization displacement; 0% = median of compound wells, not DMSO. shares compounds with Tn6 DDE FP. AID 720621. inhibition, % at 8.3 µM;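 active = inhibition above the mean of test compounds lying between the control limits plus 3 SD of those, cut at about 14% in these data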
DDE Tn6 confirm: inhibitors of Tn6 peptide binding to fibrin DD(E), confirmation, biochemical, fluorescence polarization, human fibrin, Tn6 probe. shares compounds with Tn6 DDE FP. FP displacement of TRITC-Tn6 peptide from DD(E); 0% = per-plate median of test wells. inhibition, % at 8.3 µM. hit rate 10% among 680. AID 720631, 2013;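 active = inhibition above the mean of compounds lying within the control limits plus 3 SD, cut at about 16% in these data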
Each line names hits and unclear results; the compound was inactive in the other large screens (follow-up assays come after a bar, where shown). The list is not random: actives were taken first. Their share in the collection is about 0.9%.

N#CCC[C@@H]1CC[C@]2(CCCN(Cc3ccc(Cl)cc3)C2)O1	none (no result: MT1-MMP act inh, DAGLB inh, SKN-1 block, PolyA inhibitor)
COc1ccccc1CNC(=O)C/C(C)=N/NC(=O)Cc1ccc(Cl)cc1	none
C/C(CC(=O)NCc1ccc(Cl)cc1)=N\NC(=O)c1ccccc1F	Tn6 DDE FP 16 | DDE Tn6 FP ctr inactive | DDE Tn6 confirm inactive
CCOC(=O)C(CNc1ccc(O)cc1)NC(=O)c1ccccc1 (centres undefined)	Tn6 DDE FP 65.7 (no result: MT1-MMP act inh, DAGLB inh, SKN-1 block, PolyA inhibitor) | DDE Tn6 FP ctr inactive | DDE Tn6 confirm inactive
CCN(CC(=O)NC1CCCC1)S(=O)(=O)c1ccc(Br)cc1	Tn6 DDE FP 16.5 | DDE Tn6 FP ctr inactive | DDE Tn6 confirm inactive
O=C(CSc1nc2ccccc2nc1N1CCOCC1)N1CCN(S(=O)(=O)c2cccc([N+](=O)[O-])c2)CC1	none (no result: MT1-MMP act inh, DAGLB inh, SKN-1 block, PolyA inhibitor)
COc1ccc(NC(=O)c2ccc(OC(F)F)cc2)cc1Cl	none
COc1cc(OC)c(C2C(C(=O)N3CCOCC3)=C(C)NC3=C2C(=O)CC(C)(C)C3)cc1OC (centres undefined)	Tn6 DDE FP 17.4 | DDE Tn6 FP ctr inactive | DDE Tn6 confirm inactive
Cc1ccc(Cn2ccsc2=NC(=O)COC(=O)c2ccc(NC(=O)CC#N)cc2)cc1	Tn6 DDE FP 16 | DDE Tn6 FP ctr inactive | DDE Tn6 confirm inactive
COc1ccc(Nc2c(-c3ccc(F)cc3)nc3nc(C)cc(C)n23)cc1	Tn6 DDE FP 17 (no result: DAGLB inh, PolyA inhibitor) | DDE Tn6 FP ctr inactive | DDE Tn6 confirm inactive
C=CCN1C(=O)[C@@H](CC(=O)NCc2ccc(OC)c(OC)c2)[C@]2(C(=O)OCC)CCCCC/C=C/12	none (no result: MT1-MMP act inh, DAGLB inh, SKN-1 block, PolyA inhibitor)
O=C(Nc1cccc(-c2nc3ccccc3[nH]2)c1)c1cccc(NC(=O)c2ccco2)c1	Tn6 DDE FP 86.2 | DDE Tn6 FP ctr inactive | DDE Tn6 confirm 30.4
O=C(NC(NC(=S)Nc1ccccc1Cl)C(Cl)(Cl)Cl)c1cccc(Cl)c1 (centres undefined)	none
Cn1c(=O)cc(OCCCC(=O)Nc2cc(C(F)(F)F)ccn2)c2ccccc21	none (no result: MT1-MMP act inh, DAGLB inh, SKN-1 block, PolyA inhibitor)
CC1(OC(=O)c2ccco2)C(=O)C=C2C=C(C3CC3)OC=C2C1=O (centres undefined)	Tn6 DDE FP 27.7 | DDE Tn6 FP ctr inactive | DDE Tn6 confirm 18.0
COc1cc(C)ccc1NC(=O)Cc1csc(NC(=O)Nc2ccccc2OC)n1	none
CCNc1ccc2noc3c2c1C(=O)c1ccccc1-3	Tn6 DDE FP active, DDE Tn7 FP inh 16.8 | DDE Tn7 confirm 53.3 | DDE Tn7 FP ctr 93.2 | DDE Tn6 FP ctr 53.3 | DDE Tn6 confirm 93.2
COc1ccc(CCC(=O)Nc2nc3c(s2)CN(C)CC3)cc1OC	Tn6 DDE FP 82.9 | DDE Tn6 FP ctr inactive | DDE Tn6 confirm inactive
COc1ccc2ccccc2c1C(O)c1nccn1C (centres undefined)	Tn6 DDE FP 17.2, DDE Tn7 FP inh 32.7 | DDE Tn7 confirm 16.8 | DDE Tn7 FP ctr inactive | DDE Tn6 FP ctr 16.8 | DDE Tn6 confirm inactive
Cc1ccc2nc(-c3ccc(NC(=O)CSc4nnc(Cc5cccs5)n4C)cc3)sc2c1	none (no result: MT1-MMP act inh, DAGLB inh, SKN-1 block, PolyA inhibitor)
CC1CN(S(=O)(=O)c2cccc(C(=O)OCC(=O)c3cccs3)c2)CC(C)O1 (centres undefined)	none
CCN(CC)c1ccc(/C=N/N(c2ccccc2)c2ccccc2)c(O)c1	none
CC1(C)CC(=O)C(C=Nc2ccc(C(=O)c3ccccc3)cc2N=CC2=C(O)CC(C)(C)CC2=O)=C(O)C1	Tn6 DDE FP 19.2, DDE Tn7 FP inh 13.9 | DDE Tn7 confirm inactive | DDE Tn7 FP ctr inactive | DDE Tn6 FP ctr inactive | DDE Tn6 confirm inactive
CC(Oc1ccc2c(c1)c1ccnc3c4ccccc4c(=O)n2c13)C(=O)NCCN1CCOCC1 (centres undefined)	Tn6 DDE FP 36 (no result: MT1-MMP act inh) | DDE Tn6 FP ctr inactive | DDE Tn6 confirm inactive
COC(=O)CC1(C(=O)OC)Nc2cc(Cl)c(Cl)cc2S(=O)(=O)N1O (centres undefined)	Tn6 DDE FP 124.4, DDE Tn7 FP inh 87.8 (no result: PolyA inhibitor) | DDE Tn7 confirm 59.5 | DDE Tn7 FP ctr 57.9 | DDE Tn6 FP ctr 59.5 | DDE Tn6 confirm 57.9
O=C1c2ccccc2-c2onc3ccc(N4CCCC4)c1c23	Tn6 DDE FP 100.4, DDE Tn7 FP inh 32.5 | DDE Tn7 confirm inactive | DDE Tn7 FP ctr 93.2 | DDE Tn6 FP ctr inactive | DDE Tn6 confirm 93.2
COc1ccc(CNC(=O)C[C@H]2C[C@H](C(=O)N3CCOCC3)[C@@]3(CCC4CCCC4)c4[nH]c5cc(-c6ccco6)ccc5c4CCN3C2=O)cc1OC	Tn6 DDE FP 16.1 (no result: PolyA inhibitor) | DDE Tn6 FP ctr inactive | DDE Tn6 confirm inactive
O=C(/C=C/c1ccccn1)c1cc(Cl)cc(Cl)c1O	none
CCOC(=O)CCC(NC(=O)c1ccc(NCN2C(=O)c3ccccc3C2=O)cc1)C(=O)OCC (centres undefined)	none
Cn1c(N)c(S(=O)(=O)N2CCN(c3cccc(Cl)c3)CC2)c(=O)n(C)c1=O	Tn6 DDE FP 16 | DDE Tn6 FP ctr inactive | DDE Tn6 confirm inactive
COC(=O)CCC(=O)Nc1ccc(Cl)c(Cl)c1	none
